# According to ChEMBL document CHEMBL1138746, “Indolebutylamines as selective 5-HT(1A) agonists” (J Med Chem, 2004):
# Tests used:
# [1] = biological target: T1, 5-hydroxytryptamine receptor 1A (Rattus norvegicus, UniProt P19327); assay: Inhibition of 8-OH DPAT bindign to rat hydroxytryptamine 1A receptor in hippocampal membranes
# T1 sequence (P19327 whole entry): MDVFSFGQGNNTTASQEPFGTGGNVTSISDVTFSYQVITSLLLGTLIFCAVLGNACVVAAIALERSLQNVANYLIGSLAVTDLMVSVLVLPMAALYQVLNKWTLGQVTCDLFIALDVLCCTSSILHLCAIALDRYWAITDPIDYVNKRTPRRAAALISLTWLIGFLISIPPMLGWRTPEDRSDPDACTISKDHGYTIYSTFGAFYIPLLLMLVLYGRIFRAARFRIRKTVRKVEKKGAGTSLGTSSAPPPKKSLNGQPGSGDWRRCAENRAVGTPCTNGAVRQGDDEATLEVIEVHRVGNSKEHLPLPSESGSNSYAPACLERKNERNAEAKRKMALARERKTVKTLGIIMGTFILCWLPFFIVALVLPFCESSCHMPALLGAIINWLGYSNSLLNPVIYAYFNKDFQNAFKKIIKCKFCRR
# D(2) dopamine receptor = D(2) dopamine receptor (Rattus norvegicus, UniProt P61169); assay: Displacement of [3H]spiperone from dopamine D2 receptor of rat striatal membranes; format: cell membranes, Membrane
# In short: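 Rat striatal membranes (0.3–1.0 mg protein/mL) were incubated with 0.1 nM [3H]spiperone in Tris-HCl buffer (pH 7.1) containing 120 mmol/L NaCl, 5 mmol/L KCl, 1 mmol/L CaCl2, 1 mmol/L MgCl2 and 0.1% ascorbic acid, at 37 °C for 15 min. Bound ligand was separated by filtration with three ice-cold washes. Nonspecific binding was defined with 1 mmol/L (+)-butaclamol. IC50 (50% inhibition of binding) came from 5–10 concentrations, each in triplicate.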
# D(2) dopamine receptor, sequence (P61169 whole entry): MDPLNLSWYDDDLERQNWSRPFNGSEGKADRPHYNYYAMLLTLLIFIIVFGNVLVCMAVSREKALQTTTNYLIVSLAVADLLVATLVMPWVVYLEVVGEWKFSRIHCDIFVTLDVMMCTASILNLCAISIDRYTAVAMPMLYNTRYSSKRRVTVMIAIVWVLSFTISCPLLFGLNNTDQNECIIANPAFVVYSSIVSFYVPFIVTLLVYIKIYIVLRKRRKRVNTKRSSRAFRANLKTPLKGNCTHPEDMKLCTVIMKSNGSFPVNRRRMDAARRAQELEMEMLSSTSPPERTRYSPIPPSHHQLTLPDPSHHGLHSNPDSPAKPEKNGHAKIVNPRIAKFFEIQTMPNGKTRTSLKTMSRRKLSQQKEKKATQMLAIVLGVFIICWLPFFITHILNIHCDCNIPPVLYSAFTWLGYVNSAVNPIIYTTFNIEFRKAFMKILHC
IC50 [1],IC50 (D(2) dopamine receptor),Structure (SMILES)
90 nM,> 100 nM,COc1ccc(N2CCN(CCCCc3c[nH]c4ccc(OC5CCCC5)cc34)CC2)cc1
60 nM,> 100 nM,COc1ccc2[nH]cc(CCCCN3CCN(c4cc(C)c(OC)c(C)c4)CC3)c2c1
0.4 nM,> 100 nM,COc1ccc2[nH]cc(CCCCN3CCN(c4ccc5c(c4)CCO5)CC3)c2c1
2 nM,300 nM,CCOc1ccc2[nH]cc(CCCCN3CCN(c4ccc(OC)cc4)CC3)c2c1
1 nM,80 nM,Oc1ccc2[nH]cc(CCCCN3CCC(c4ccccc4)CC3)c2c1
0.1 nM,7 nM,NC(=O)c1ccc2[nH]cc(CCCCN3CCN(c4ccccc4)CC3)c2c1
0.5 nM,> 100 nM,COc1ccc(N2CCN(CCCCc3c[nH]c4ccc(OC(C)=O)cc34)CC2)cc1
20 nM,113 nM,COC(=O)c1ccc2[nH]cc(CCCCN3CCC(c4ccccc4)CC3)c2c1
8 nM,> 100 nM,COC(=O)c1ccc2[nH]cc(CCCCN3CCN(c4ccc(OC)cc4)CC3)c2c1
4 nM,100 nM,COc1ccc2[nH]cc(CCCCN3CCN(c4ccc5c(c4)OCO5)CC3)c2c1
0.2 nM,6.2 nM,N#Cc1ccccc1N1CCN(CCCCc2c[nH]c3ccc(C(N)=O)cc23)CC1
30 nM,220 nM,COc1ccc2[nH]cc(CCCCN3CCN(c4ccc(OCc5ccccc5)cc4)CC3)c2c1
34 nM,> 100 nM,COc1ccc(N2CCN(CCCCc3c[nH]c4ccc(OCc5ccccc5)cc34)CC2)cc1
10 nM,100 nM,COc1ccc2[nH]cc(CCCCN3CCN(c4ccc(OC)c(OC)c4)CC3)c2c1
20 nM,32 nM,COc1ccc2[nH]cc(CCCCN3CCN(c4ccccc4)CC3)c2c1
0.01 nM,5 nM,N#Cc1c(F)cccc1N1CCN(CCCCc2c[nH]c3ccc(C(N)=O)cc23)CC1
0.1 nM,17 nM,NC(=O)c1ccc2[nH]cc(CCCCN3CCC(c4ccccc4)CC3)c2c1
2 nM,> 100 nM,COc1ccc2[nH]cc(CCCCN3CCN(c4ccc5c(c4)CCCO5)CC3)c2c1
0.07 nM,100 nM,COc1ccc(N2CCN(CCCCc3c[nH]c4ccc(C(N)=O)cc34)CC2)c(OC)c1
0.2 nM,156 nM,NC(=O)c1ccc2[nH]cc(CCCCN3CCN(c4ccc(O)cc4)CC3)c2c1

IC50 [1],IC50 (D(2) dopamine receptor),Structure (SMILES)
0.8 nM,> 100 nM,CCOc1ccc(N2CCN(CCCCc3c[nH]c4ccc(OC)cc34)CC2)cc1
0.5 nM,120 nM,COc1ccc2[nH]cc(CCCCN3CCN(c4ccc5c(c4)OCCO5)CC3)c2c1
0.1 nM,1.2 nM,COc1ccccc1N1CCN(CCCCc2c[nH]c3ccc(C(N)=O)cc23)CC1
24 nM,–,COc1ccc2[nH]cc(CCCCN3CCN(c4ccc(OC(=O)C(C)(C)C)cc4)CC3)c2c1
3 nM,> 100 nM,COc1ccc2[nH]cc(CCCCN3CCN(c4ccc(NC(C)=O)cc4)CC3)c2c1
2 nM,53 nM,COc1ccc2[nH]cc(CCCCN3CCN(c4ccc(O)cc4)CC3)c2c1
40 nM,31 nM,COC(=O)c1ccc2[nH]cc(CCCCN3CCN(c4ccccc4)CC3)c2c1
0.7 nM,> 100 nM,COc1c(Cl)cc(N2CCN(CCCCc3c[nH]c4ccc(C(N)=O)cc34)CC2)cc1Cl
0.9 nM,28 nM,CCOCCOCCOc1cccc(N2CCN(CCCCc3c[nH]c4ccc(C(N)=O)cc34)CC2)c1C#N
200 nM,> 100 nM,CCCCCOc1ccc2[nH]cc(CCCCN3CCN(c4ccc(OC)cc4)CC3)c2c1
0.3 nM,97 nM,NC(=O)c1ccc2[nH]cc(CCCCN3CCN(c4ccccc4C(N)=O)CC3)c2c1
1 nM,> 100 nM,COc1ccc2[nH]cc(CCCCN3CCN(c4ccc(OC(C)=O)cc4)CC3)c2c1
0.2 nM,40 nM,NC(=O)c1ccc2[nH]cc(CCCCN3CCN(c4ccc5c(c4)OCCO5)CC3)c2c1
333 nM,> 100 nM,COc1ccc2[nH]cc(CCCCN3CCN(c4cc(OC)c(OC)c(OC)c4)CC3)c2c1
40 nM,> 100 nM,O=C(O)c1ccc2[nH]cc(CCCCN3CCN(c4ccccc4)CC3)c2c1
0.1 nM,> 100 nM,CC(=O)Nc1ccc(N2CCN(CCCCc3c[nH]c4ccc(C(N)=O)cc34)CC2)cc1
2 nM,–,COCCOc1ccc(N2CCN(CCCCc3c[nH]c4ccc(OC)cc34)CC2)cc1
0.5 nM,> 100 nM,NC(=O)c1ccc2[nH]cc(CCCCN3CCN(c4ccc5c(c4)CCO5)CC3)c2c1
100 nM,1000 nM,O=C(O)c1ccc2[nH]cc(CCCCN3CCC(c4ccccc4)CC3)c2c1

Structure (SMILES),IC50 [1],IC50 (D(2) dopamine receptor)
COc1ccc2[nH]cc(CCCCN3CC=C(c4ccccc4)CC3)c2c1,20 nM,–
COc1ccc2[nH]cc(CCCCN3CCN(c4ccc(O[Si](C)(C)C(C)(C)C)cc4)CC3)c2c1,70 nM,–
COc1ccc2[nH]cc(CCCCN3CC=C(c4ccc5c(c4)OCO5)CC3)c2c1,0.4 nM,> 100 nM
Oc1ccc2[nH]cc(CCCCN3CCN(c4ccccc4)CC3)c2c1,0.8 nM,4.2 nM
Oc1ccc2[nH]cc(CCCCN3CC=C(c4ccccc4)CC3)c2c1 [ROXINDOLE],0.8 nM,5.6 nM
COc1ccc2[nH]cc(CCCCN3CC=C(c4ccc(O)cc4)CC3)c2c1,0.4 nM,~100 nM
COc1ccc(C2=CCN(CCCCc3c[nH]c4ccc(OC)cc34)CC2)cc1,0.6 nM,> 100 nM
